Test results: paper PMC13487472 (Blood, 2026)

Test system: ALL-SIL
Assay: CTG assay in ALL-SIL
Assay type: cell-based
Settings: ABL-fusion-positive cell line, 72 hrs
In short: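 After 72 h, an equal volume of CellTiter-Glo was added and luminescence read as an ATP-based proxy for cell number. Signals were normalised to DMSO controls; triplicates; LC50 fitted with a 4-parameter dose-response model.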

Cc1nc(Nc2ncc(C(=O)Nc3c(C)cccc3Cl)s2)cc(N2CCN(CCO)CC2)n1 [dasatinib]
Cytotoxicity in ALL-SIL: highly sensitive
